Compounds with a hit are over-represented: about 3.9% of the library has one in this group of screens.
HTR2A ag: activates the mouse 5-HT2A serotonin receptor. P35363. CHO-K1 mHTR2A beta-arrestin complementation, luminescence; percent of 30 µM serotonin response. activation, % at 7.6 µM. hit rate 0.66% among 360,000. AID 624169;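 active means activation above a run cutoff, the mean activation of all tested compounds plus 3 SD, cut at about 14% in these data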
CHRM1 antagonist: blocks human M1 muscarinic receptor; P11229; hit rate 1.3% among 360,000; CHO-K1 hM1, Fluo-8 calcium fluorescence, ACh EC80 antagonist; inhibition, % at 3 µM;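 active means percent inhibition above its own plate's cutoff, namely the mean of that plate's compound wells plus 3 SD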;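 further: peak over basal fluorescence ratio during 140 s after agonist addition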
TAAR1 agonist: agonists of human TAAR1; AID 624467; activation, % at 3 µM; hit rate 0.99% among 360,000; Q96RJ0; CHO RD-HGA16 TAAR1, Fluo-8 calcium fluorescence; vehicle wells 0%, saturating PEA agonist 100%;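 active means activation above the mean activation of all test compounds in the run plus 3 SD, cut at about 38% in these data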
Target sequence (Q96RJ0 whole entry, looked up): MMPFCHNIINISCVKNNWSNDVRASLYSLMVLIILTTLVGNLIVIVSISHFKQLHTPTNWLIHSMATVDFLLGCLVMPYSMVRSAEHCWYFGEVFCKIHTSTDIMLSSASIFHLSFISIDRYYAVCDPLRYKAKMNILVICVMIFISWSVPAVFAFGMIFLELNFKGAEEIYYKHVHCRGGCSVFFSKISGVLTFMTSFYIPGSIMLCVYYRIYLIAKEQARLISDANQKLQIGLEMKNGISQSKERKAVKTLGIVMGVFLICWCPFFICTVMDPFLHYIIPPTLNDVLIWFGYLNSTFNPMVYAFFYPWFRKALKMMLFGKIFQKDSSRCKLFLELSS
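Benchmarks: low control DMSO, high control PEA (EC100); System: CHO RD-HGA16 cells carrying human TAAR1 plus Gα16; Detection: Fluo-8 fluorescence, 5 s baseline then 140 s kinetic read; Schedule: 17-24 h plating, Fluo-8 75 min 37 °C, 30 min RT; Read-out basis: % activation from peak over basal fluorescence ratio, DMSO-to-PEA scaled.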
CHRM1 agonist: activates human CHRM1 receptor. hit rate 0.33% among 360,000. activation, % at 3 µM. CHO-K1 hM1, Fluo-8 calcium fluorescence, agonist mode; 0% DMSO, 100% acetylcholine EC100. AID 588814;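 active means activation above the run's mean compound activation plus 3 SD, cut at about 16% in these data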;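 further: peak over basal fluorescence ratio within a 140 s kinetic read after compound addition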
M1 PAM: positive allosteric modulators of human M1 muscarinic receptor; activation, % at 3 µM; CHO-K1 hM1, Fluo-8 calcium fluorescence, ACh EC20; 0% = ACh EC20, 100% = maximal ACh; hit rate 0.088% among 360,000; in the data active means activation above about 19%, passing the limit was not always enough
TAAR1 antagonist: antagonists of human TAAR1; Q96RJ0; inhibition, % at 3 µM; CHO RD-HGA16 TAAR1, Fluo-8 calcium fluorescence, antagonist; hit rate 1.5% among 360,000;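 active means inhibition above a per-plate cutoff, the mean inhibition of test compounds on that plate plus 3 SD, cut at about 49% in these data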
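Test system – hTAAR1-expressing CHO RD-HGA16 cells, Gα16-coupled · Also added – β-PEA at EC80 concentration, post-compound challenge · Compound – 3 µM, single point · Incubation – dye loading 75 min at 37 °C, then 30 min room temperature · Measured by – Fluo-8 intracellular calcium dye fluorescence, real-time kinetic reads · Benchmarks – vehicle and agonist controls · Replicates – singlicate, one well per test compound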
A number is an active result; - = inactive; . = not tested or not shown; ! = a repeat was not active.

SMILES | HTR2A ag | CHRM1 antagonist | TAAR1 agonist | CHRM1 agonist | M1 PAM | TAAR1 antagonist
O=C(c1[nH]c(C(F)(F)F)nc1-c1ccccc1)N1CCCCC1 | - | - | - | - | - | -
C/C(=N/NC(=O)CCC(=O)Nc1ccc(Br)cc1)c1ccc(Br)cc1 | - | - | - | - | - | -
Cc1cc(C)cc(N/C(N)=N/c2nc(C)cc(C)n2)c1 | - | - | 39.1 | - | - | -
N#CCSc1nc2ccc(N3CCCCC3)cc2c(=O)n1Cc1ccccc1 | - | 22 | - | - | - | -
OC(CNCCN1CCNCC1)Cc1ccccc1 (stereo not drawn) | - | - | - | - | - | -
CN(C)S(=O)(=O)c1cccc(-c2nnc3n2CCCCC3)c1 | - | - | - | - | - | -
O=C(c1ccc(F)cc1)C1CCN(CCCn2c(=O)[nH]c3ccccc32)CC1 | . | . | - | . | . | -
CCOc1cc(CN2CCN(S(=O)(=O)Cc3ccccc3)CC2)ccc1OC | - | - | - | - | - | -
CN(C)CC(c1ccccc1)c1ccccc1 | - | - | - | - | - | -
CN(C)CCCN1c2ccc3ccccc3c2Sc2cccc(Cl)c21 | - | - | - | - | - | -
Cc1ccc(S(=O)(=O)NCCC(=O)NCc2ccccn2)cc1 | - | - | - | - | - | -
O=C(CN1CCCCC1)N1CCCc2ccccc21 | - | - | - | - | - | -
O=C(Nc1ccc(Cl)c(Cl)c1)Nc1nccs1 | - | - | 43 | - | - | -
Cc1ccccc1CN(c1ccc(C(=O)N2CCc3ccccc3C2)cc1)S(C)(=O)=O | - | - | - | - | - | 51
CC(=O)c1cc2cccc(OC3(C)CCN(Cc4ccc(-c5ccccn5)cc4)C3)c2o1 (stereo not drawn) | - | 35 | - | - | - | -
CCOC(=O)c1ccccc1NC(=O)CSc1nc2[nH]ncc2c(=O)[nH]1 | - | 34.7 | - | - | - | -
CC(C(=O)N1CCN=C1c1ccccc1)N1C(=O)c2ccccc2C1=O (stereo not drawn) | - | - | - | - | - | -
CN1CCN(c2ccc(C(=O)c3ccc(Br)cc3)cc2[N+](=O)[O-])CC1 | - | - | - | - | - | -
Cc1cc(C)c(NC(=O)CN2CCN3CCCC3C2)c(C)c1 (stereo not drawn) | - | - | - | - | 28.6! | -
O=C(NNc1ncnc2ccccc12)c1cccc(Cl)c1 | - | - | - | - | - | -
CCCNC(=O)c1ccc(N2CCC3(CC2)CC(c2ccccc2)=NO3)c(NC(=O)c2ccc(Br)cc2)c1 | - | - | - | - | - | -
Cc1cc(C)cc(OCC(O)CN2CCC(CN3C(=O)c4cccc5cccc(c45)C3=O)CC2)c1 (stereo not drawn) | - | 48 | 39 | - | - | -
COc1ccccc1NC(=O)c1cc(-c2ccc(OC)c(OC)c2)nc2ccccc12 | - | - | - | - | - | 55
O=C(/C=C(\Nc1cc(Cl)c(Cl)c(Cl)c1)c1ccccc1)c1ccccc1 | . | . | - | . | . | -
c1ccc(C(Cc2nc(-c3ccncc3)no2)c2ccccc2)cc1 | - | 24 | - | - | - | -
SMILES | HTR2A ag | CHRM1 antagonist | TAAR1 agonist | CHRM1 agonist | M1 PAM | TAAR1 antagonist
Cc1noc(C)c1C(=O)N1CCC1(C)C(=O)NS(=O)(=O)c1cccs1 (stereo not drawn) | - | - | - | - | - | -
CCC(C)c1ccccc1N1CC(C(=O)N(C)CC(=O)Nc2cccc(F)c2)CC1=O (stereo not drawn) | - | - | - | - | - | -
Cc1nn(CC(=O)Nc2nnc(C(C)C)s2)c(=O)c2ccccc12 | - | - | - | - | - | -
Cn1c(SCCN2CCCC2)nnc1C1CCN(S(=O)(=O)c2cccc(F)c2)CC1 | - | 63 | - | - | - | -
CCOC(=O)C1CCCN(C(=S)Nc2ccc(OC)cc2)C1 (stereo not drawn) | - | 58 | 44 | 57 | - | -
O=C(Nc1ccccc1)c1nc[nH]c1C(=O)NCCCCNC(=O)c1[nH]cnc1C(=O)Nc1ccccc1 | - | - | - | - | - | 57

High-throughput results: PubChem BioAssay, The Scripps Research Institute Molecular Screening Center
